Laboratory results reported in ChEMBL document CHEMBL1132269, “Self-immolative anthracycline prodrugs for suicide gene therapy” (J Med Chem, 1999).
pIC50: −log10 of the molar value. Values joined by “and” are separate entries in the source; they are usually repeats but may differ in a detail not shown here. Equal entries are not always repeated.

Experiments:
[1] = Half life period in the absence of CPG2 (carboxypeptidase) enzyme; type: ADME
In short: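 Prodrug at 100 μM in phosphate-buffered saline (pH 7.4), 37 °C, without enzyme; samples injected at timed intervals on reverse-phase HPLC, isocratic methanol/water/10 mM NaH2PO4 (pH 5.0), detection at 500 nm. Chemical half-life from slope of semilog plot.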

CPG2 (carboxypeptidase) = experiment: Half life period in the presence of CPG2 (carboxypeptidase) enzyme; type: ADME
In short: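 Prodrug at 100 μM in phosphate-buffered saline (pH 7.4), 37 °C, with 50 mU CPG2; timed samples analysed by reverse-phase HPLC, absorbance 500 nm. Plots linear on linear axes, so apparent half-life taken as time for concentration to fall to half its starting value.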

MDA-MB-361 [2] = experiment: The compound was tested for intracellular cytotoxicity against MDA MB 361(mammary carcinoma cell line) expressing LacZ (beta-galactosidase).; type: functional, cell-based; settings: Homo sapiens
In short: (§1)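 MDA MB 361 breast carcinoma cells stably expressing surface-tethered CPG2 (stCPG2(Q)3), intracellular CPG2 (CPG2*) or control beta-galactosidase (LacZ). Compounds dissolved in DMSO at 10 mM (stock) just before treatment. After exposure, cells harvested and reseeded in quadruplicate at ~2 × 10^3 cells/well. Cells fixed and stained with sulforhodamine-B once control plates reached confluence, absorbance read at 590 nm. Growth expressed as % of control, IC50 interpolated.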

MDA-MB-361 [3] = experiment: The compound was tested for intracellular cytotoxicity against MDA MB 361(mammary carcinoma cell line) in the presence of CPG2 prodrug; type: functional, cell-based; settings: Homo sapiens
In short: (§2)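 Cytotoxicity differential: ratio of a prodrug's IC50 in MDA MB 361 cells expressing stCPG2(Q)3 or CPG2* to its IC50 in LacZ control cells. IC50 values come from a sulforhodamine-B growth assay (cells reseeded in quadruplicate after treatment, stained at control confluence, A590, % control growth, interpolation). Prodrug:drug ratio taken in LacZ cells.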

[4] = Ratio of the intracellular cytotoxicities against MDA MB 361(mammary carcinoma cell line) expressing LacZ (beta-galactosidase). between prodrug and drug.; type: functional
In short: (§3)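 MDA MB 361 cells stably expressing surface-tethered CPG2 (stCPG2(Q)3) or β-galactosidase control (LacZ) treated with compound (10 mM DMSO stock made fresh), then reseeded in quadruplicate at ~2 × 10^3 cells/well; fixed and sulforhodamine-B stained when controls confluent, A590. IC50 interpolated from % control growth; ratio = LacZ vs stCPG2(Q)3 IC50 or prodrug vs drug IC50 in LacZ cells.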

MDA-MB-361 [5] = experiment: The compound was tested for extracellular cytotoxicity against MDA MB 361(mammary carcinoma cell line) in the presence of stCPG2 prodrug; type: functional, cell-based; settings: Homo sapiens; in short: as §2
[6] = Ratio of the extracellular cytotoxicities against MDA MB 361(mammary carcinoma cell line) expressing LacZ and carboxypeptidase stCPG2 of the prodrug.; type: functional; in short: as §3
MDA-MB-361 [7] = experiment: The compound was tested for extracellular cytotoxicity against MDA MB 361(mammary carcinoma cell line) expressing carboxypeptidase stCPG2.; type: functional, cell-based; settings: Homo sapiens; in short: as §1
MDA-MB-361 [8] = experiment: The compound was tested for intracellular cytotoxicity against MDA MB 361(mammary carcinoma cell line) expressing carboxypeptidase G2(CPG2).; type: functional, cell-based; settings: Homo sapiens; in short: as §1

COc1cccc2c1C(=O)c1c(O)c3c(c(O)c1C2=O)C[C@@](O)(C(C)=O)C[C@@H]3OC1CC(NC(=O)OCc2ccc(NC(=O)NC(CCC(=O)O)C(=O)O)cc2)C(O)C(C)O1 (stereo partly drawn)
half-life [1]: 19.8 h | half-life (CPG2 (carboxypeptidase)): 0.645 h | pIC50 (MDA-MB-361 [2]): 6.95 | pIC50 (MDA-MB-361 [3]): 6.91 | Ratio [4]: 6.6 | pIC50 (MDA-MB-361 [5]): 7.54

COc1cccc2c1C(=O)c1c(O)c3c(c(O)c1C2=O)C[C@@](O)(C(=O)CO)C[C@@H]3OC1CC(NC(=O)OCc2ccc(NC(=O)NC(CCC(=O)O)C(=O)O)cc2)C(O)C(C)O1 (stereo partly drawn)
half-life [1]: 15.8 h | half-life (CPG2 (carboxypeptidase)): 0.7 h | pIC50 (MDA-MB-361 [2]): 6.59 | pIC50 (MDA-MB-361 [3]): 7.33 | Ratio [4]: 21.3 | Ratio [6]: 5.4 and 10.7 | pIC50 (MDA-MB-361 [5]): 7.62

COc1cccc2c1C(=O)c1c(O)c3c(c(O)c1C2=O)C[C@@](O)(C(=O)CO)C[C@@H]3OC1CC(NC(=O)OCc2ccc(OC(=O)NC(CCC(=O)O)C(=O)O)cc2)C(O)C(C)O1 (stereo partly drawn)
half-life [1]: 28.4 h | half-life (CPG2 (carboxypeptidase)): 4.46 h | pIC50 (MDA-MB-361 [2]): 6.55 | pIC50 (MDA-MB-361 [3]): 6.69 | Ratio [4]: 23.3 | Ratio [6]: 1.4 and 3 | pIC50 (MDA-MB-361 [5]): 7.04

COc1cccc2c1C(=O)c1c(O)c3c(c(O)c1C2=O)C[C@@](O)(C(C)=O)C[C@@H]3OC1CC(NC(=O)OCc2ccc(OC(=O)NC(CCC(=O)O)C(=O)O)cc2)C(O)C(C)O1 (stereo partly drawn)
half-life [1]: 24.7 h | half-life (CPG2 (carboxypeptidase)): 2.21 h | pIC50 (MDA-MB-361 [2]): 6.94 | pIC50 (MDA-MB-361 [3]): 6.39 | Ratio [4]: 6.8 | Ratio [6]: 0.3 and 0.7 | pIC50 (MDA-MB-361 [5]): 6.75

COc1cccc2c1C(=O)c1c(O)c3c(c(O)c1C2=O)C[C@@](O)(C(C)=O)C[C@@H]3O[C@H]1C[C@H](N)[C@H](O)[C@H](C)O1 [DAUNORUBICIN]
pIC50 (MDA-MB-361 [2]): 7.77 | pIC50 (MDA-MB-361 [3]): 7.44 | pIC50 (MDA-MB-361 [5]): 7.68

COc1cccc2c1C(=O)c1c(O)c3c(c(O)c1C2=O)C[C@@](O)(C(=O)CO)C[C@@H]3O[C@H]1C[C@H](N)[C@H](O)[C@H](C)O1 [DOXORUBICIN]
pIC50 (MDA-MB-361 [7]): 7.74 | pIC50 (MDA-MB-361 [2]): 7.92 | pIC50 (MDA-MB-361 [8]): 7.48
